ChEMBL document CHEMBL4052594, “Discovery of Pyrrolidine-Containing GPR40 Agonists: Stereochemistry Effects a Change in Binding Mode” (J Med Chem, 2017)
pEC50, pIC50, pKi: −log10 of the molar value. One block for each compound: values may come before it. The source made the active and inactive calls. No cut-off for these calls is given here.

Tests used:
[1] = target: Free fatty acid receptor 1 (Mus musculus) (UniProt Q76JU9); assay: Agonist activity at mouse GPR40 inducibly expressed in HEK293 cells assessed as increase in intracellular calcium flux measured for 100 secs by FLIPR assay; type: functional, cell-based
Sequence of Free fatty acid receptor 1 (Mus musculus) (Q76JU9 whole entry): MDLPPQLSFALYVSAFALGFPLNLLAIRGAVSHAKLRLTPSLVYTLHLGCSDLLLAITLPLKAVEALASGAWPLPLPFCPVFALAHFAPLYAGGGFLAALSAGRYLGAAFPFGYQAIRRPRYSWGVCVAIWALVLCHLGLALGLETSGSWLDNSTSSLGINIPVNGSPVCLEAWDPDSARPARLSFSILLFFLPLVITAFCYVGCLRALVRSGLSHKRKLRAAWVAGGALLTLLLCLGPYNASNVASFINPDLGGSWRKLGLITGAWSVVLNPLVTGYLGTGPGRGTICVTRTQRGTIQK

[2] = target: T1, Free fatty acid receptor 1 (Homo sapiens, UniProt O14842); assay: Agonist activity at human GPR40 inducibly expressed in HEK293 cells assessed as increase in intracellular calcium flux measured for 100 secs by FLIPR assay; type: functional, cell-based
T1 sequence (O14842 whole entry): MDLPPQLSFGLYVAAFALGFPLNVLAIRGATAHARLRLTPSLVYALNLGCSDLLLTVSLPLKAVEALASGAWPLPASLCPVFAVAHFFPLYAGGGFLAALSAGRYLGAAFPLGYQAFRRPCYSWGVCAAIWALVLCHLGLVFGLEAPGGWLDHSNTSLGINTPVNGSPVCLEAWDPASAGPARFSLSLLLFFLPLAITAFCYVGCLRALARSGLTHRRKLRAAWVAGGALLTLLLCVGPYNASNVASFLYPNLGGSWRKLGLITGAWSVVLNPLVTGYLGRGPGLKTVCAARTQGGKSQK

[3] = tested on: Mus musculus; assay: Antidiabetic activity in C57BL/6J mouse assessed as change in plasma glucose AUC (0 to 120 mins) at 1 mg/kg, po administered 1 hr prior to glucose challenge by oral glucose tolerance test; type: functional
Summary of the method: (§1)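 C57BL/6J mice dosed orally at 0.3 or 1 mg/kg 1 h before an oral glucose bolus. Plasma glucose sampled at -60, -20, 0, 20, 40, 60 and 120 min; glucose AUC0-120 expressed relative to vehicle.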

[4] = Clearance in CD-1 mouse at 0.2 mg/kg, iv by LC-MS/MS analysis; type: ADME, organism-based; conditions: in vivo
[5] = Half life in human liver microsomes; type: ADME, microsome
[6] = target: Free fatty acid receptor 1 (Mus musculus) (UniProt Q76JU9); assay: Agonist activity at GPR40 in C57BL/6J mouse primary pancreatic islets assessed as increase in glucose-stimulated insulin secretion after 1 hr by ELISA
Summary of the method: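 Primary islets isolated from mice; insulin secretion measured across 0.016-2.0 µM compound to assess glucose-stimulated insulin secretion.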

[7] = target: T2, Free fatty acid receptor 1 (Mus musculus, UniProt Q76JU9); assay: Agonist activity at mouse GPR40 expressed in CHO-A12 cells assessed as increase in intracellular calcium flux measured for 100 secs by FLIPR assay; type: functional, cell-based
T2 sequence (Q76JU9 whole entry): as the sequence (Q76JU9 whole entry) above

[8] = target: T1, Free fatty acid receptor 1; assay: Intrinsic activity at human GPR40 transfected in HEK293 cells assessed as induction of cAMP accumulation at 16.7 uM incubated for 30 to 45 mins by HTRF assay relative to […]; type: functional, cell-based
[9] = Terminal half life in CD-1 mouse at 0.2 mg/kg, iv by LC-MS/MS analysis; type: ADME, organism-based; conditions: in vivo, read-out: beta t1/2 (converted)
[10] = Volume of distribution at steady state in CD-1 mouse at 0.2 mg/kg, iv by LC-MS/MS analysis; type: ADME, organism-based; conditions: in vivo, read-out: Vdss
[11] = Fraction unbound in human plasma; type: ADME, cell-free
[12] = target: T1, Free fatty acid receptor 1; assay: Potentiation of DHA-induced agonist activity at human GPR40 inducibly expressed in HEK293 cells assessed as increase in intracellular calcium flux at 3 nM measured for 100 secs by FLIPR assay; type: functional, cell-based
Summary of the method: (§2)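 Ca2+ FLIPR concentration-response to DHA in inducible hGPR40 cells, alone or with fixed added test compound (3 nM or 10 nM); curve shift assessed.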

[13] = target: T2, Free fatty acid receptor 1; assay: Agonist activity at GPR40 in mouse STC1 cells assessed as induction of GLP-1 secretion measured after 1 hr by HTRF assay; type: cell-based
[14] = tested on: Rattus norvegicus; assay: Toxicity in rat assessed as induction of hyperactivity at 80 mg/kg administered as single dose; type: organism-based; conditions: in vivo
Summary of the method: (§3)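 Male rats fitted with telemetry received a single 80 mg/kg dose. Heart rate and blood pressure recorded by telemetry; locomotor activity monitored.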

[15] = target: T1, Free fatty acid receptor 1; assay: Agonist activity at human GPR40 transfected in HEK293 cells assessed as induction of cAMP accumulation incubated for 30 to 45 mins by HTRF assay; type: functional, cell-based
[16] = target: T3, PPARgamma (Homo sapiens, UniProt P37231); assay: Transactivation of human Gal4 fused PPARgamma-LBD expressed in HEK293 cells at 4.8 uM after 18 hrs by luciferase reporter gene assay relative to […]; type: cell-based; conditions: HEK293 cells expressing Gal4-fused human PPARgamma-LBD
T3 sequence (P37231 whole entry): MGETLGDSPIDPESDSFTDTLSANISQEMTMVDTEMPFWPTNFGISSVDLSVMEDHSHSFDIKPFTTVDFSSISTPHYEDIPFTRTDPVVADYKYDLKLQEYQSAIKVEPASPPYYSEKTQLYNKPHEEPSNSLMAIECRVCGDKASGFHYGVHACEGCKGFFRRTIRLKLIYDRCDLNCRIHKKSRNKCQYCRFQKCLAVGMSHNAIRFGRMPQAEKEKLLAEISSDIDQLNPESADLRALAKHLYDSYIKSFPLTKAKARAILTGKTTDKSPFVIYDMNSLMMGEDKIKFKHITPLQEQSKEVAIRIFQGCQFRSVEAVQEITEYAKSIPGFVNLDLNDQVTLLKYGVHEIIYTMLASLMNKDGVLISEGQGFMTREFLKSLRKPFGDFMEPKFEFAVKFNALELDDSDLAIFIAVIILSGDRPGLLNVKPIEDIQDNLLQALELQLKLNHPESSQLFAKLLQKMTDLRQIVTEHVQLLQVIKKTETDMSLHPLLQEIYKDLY

[17] = tested on: Rattus norvegicus; assay: Toxicity in rat assessed as effect on mean arterial blood pressure at 80 mg/kg administered as single dose; type: organism-based; conditions: in vivo; summary of the method: as §3
[18] = target: Free fatty acid receptor 1 (Mus musculus) (UniProt Q76JU9); assay: Intrinsic activity at mouse GPR40 expressed in CHO-A12 cells assessed as increase in intracellular calcium flux at 8.3 uM measured for 100 secs by FLIPR assay […]; type: functional, cell-based
[19] = target: T4, Peroxisome proliferator-activated receptor gamma (Homo sapiens, UniProt P37231); assay: Binding affinity to PPARgamma (unknown origin); type: ADME
T4 sequence (P37231 whole entry): T3 sequence (P37231 whole entry)

[20] = tested on: Mus musculus; assay: Decrease in blood glucose level in C57BL/6J mouse at 0.3 mg/kg, po administered 1 hr prior to glucose challenge measured up to 120 mins by oral glucose tolerance test; type: functional, organism-based; summary of the method: as §1
[21] = target: T5, Peroxisome proliferator-activated receptor gamma (Mus musculus, UniProt P37238); assay: Agonist activity at PPARgamma in mouse 3T3L1 cells assessed as increase in insulin induced adipocyte differentiation by measuring free glycerol levels at 3 uM; type: cell-based
T5 sequence (P37238 whole entry): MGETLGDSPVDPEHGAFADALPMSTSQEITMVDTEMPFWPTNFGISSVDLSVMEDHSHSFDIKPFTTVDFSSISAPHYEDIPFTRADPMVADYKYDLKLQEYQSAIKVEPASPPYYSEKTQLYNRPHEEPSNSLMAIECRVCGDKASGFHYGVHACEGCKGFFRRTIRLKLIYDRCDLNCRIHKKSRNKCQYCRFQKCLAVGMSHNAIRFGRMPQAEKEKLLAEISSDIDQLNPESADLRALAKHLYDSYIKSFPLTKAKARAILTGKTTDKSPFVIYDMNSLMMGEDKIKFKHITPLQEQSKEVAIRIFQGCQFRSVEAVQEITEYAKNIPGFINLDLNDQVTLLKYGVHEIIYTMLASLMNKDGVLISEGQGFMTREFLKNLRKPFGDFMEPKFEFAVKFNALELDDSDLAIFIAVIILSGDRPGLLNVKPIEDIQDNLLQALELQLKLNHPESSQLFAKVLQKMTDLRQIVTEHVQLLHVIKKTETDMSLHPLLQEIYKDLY
Summary of the method: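 3T3L1 cells incubated with compound at 3 µM; free glycerol levels measured as a marker of PPARγ-mediated adipocyte differentiation.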

[22] = Fraction unbound in mouse plasma; type: ADME, cell-free
[23] = target: Cytochrome P450 3A4 (Homo sapiens, UniProt P08684); assay: Inhibition of CYP3A4 (unknown origin); type: ADME
Sequence of Cytochrome P450 3A4 (P08684 whole entry): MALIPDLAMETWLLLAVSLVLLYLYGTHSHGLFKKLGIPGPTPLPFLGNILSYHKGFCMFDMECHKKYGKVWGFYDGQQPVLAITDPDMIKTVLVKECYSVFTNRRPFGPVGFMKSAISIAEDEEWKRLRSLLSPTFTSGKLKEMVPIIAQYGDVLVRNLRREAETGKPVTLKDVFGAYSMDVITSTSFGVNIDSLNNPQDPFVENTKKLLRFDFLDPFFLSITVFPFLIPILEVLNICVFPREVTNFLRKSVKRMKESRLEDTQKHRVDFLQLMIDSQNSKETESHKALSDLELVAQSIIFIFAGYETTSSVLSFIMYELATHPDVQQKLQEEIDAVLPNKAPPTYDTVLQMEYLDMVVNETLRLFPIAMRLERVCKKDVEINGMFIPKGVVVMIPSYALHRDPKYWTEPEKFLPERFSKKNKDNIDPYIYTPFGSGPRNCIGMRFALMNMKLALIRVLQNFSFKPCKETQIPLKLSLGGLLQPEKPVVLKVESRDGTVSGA

[24] = Half life in cynomolgus monkey liver microsomes; type: ADME, Macaca fascicularis, microsome
[25] = tested on: Rattus norvegicus; assay: Toxicity in rat assessed as effect on heart rate at 80 mg/kg administered as single dose; type: organism-based; conditions: in vivo; summary of the method: as §3
[26] = target: T4, Peroxisome proliferator-activated receptor gamma; assay: Transactivation of human Gal4 fused PPARgamma-LBD expressed in HEK293 cells after 18 hrs by luciferase reporter gene assay; type: cell-based
Summary of the method: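 Gal4 gene reporter transactivation assay for PPARγ; EC50 and Ymax reported.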

[27] = target: T1, Free fatty acid receptor 1; assay: Agonist activity at human GPR40 expressed in CHO-A12 cells assessed as increase in intracellular calcium flux measured for 100 secs by FLIPR assay; type: functional, cell-based
[28] = Oral bioavailability in C57BL6 mouse at 0.5 mg/kg; type: ADME, organism-based; conditions: in vivo
[29] = Half life in mouse liver microsomes; type: ADME, microsome
[30] = target: T1, Free fatty acid receptor 1; assay: Potentiation of DHA-induced agonist activity at human GPR40 inducibly expressed in HEK293 cells assessed as increase in intracellular calcium flux at 10 nM measured for 100 secs by FLIPR assay; type: functional, cell-based; summary of the method: as §2
[31] = target: T1, Free fatty acid receptor 1; assay: Potentiation of DHA-induced agonist activity at human GPR40 inducibly expressed in HEK293 cells assessed as increase in intracellular calcium flux at agonism EC50 measured for 100 secs by FLIPR assay; type: functional, cell-based
[32] = target: T1, Free fatty acid receptor 1; assay: Binding affinity to human GPR40 expressed in HEK293 cell membranes after 1 hr by radioligand displacement based scintillation counting method
Summary of the method: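 Binding of human GPR40 measured as Ki against a radioligand. Mean of at least two runs. Displacement of the label appears as a negative slope and potentiation as a positive one.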

Activity [1]: Active
Activity [2]: Active
SMILES: COc1ccc(F)c(-c2ccc(Cc3ccc(N4CC(C(F)(F)F)CC4CC(=O)O)cc3)c(C)c2)c1 (mixture of isomers)

clearance [4]: 0.2 mL/min/kg
half-life [5]: > 2 h
Activity [6]: Dose-dependent effect
pEC50 [7]: 7.27
Intrinsic activity [8]: 140%
half-life [9]: 7 h
Vd [10]: 0.1 L/kg
fraction unbound [11]: 0.001
Activity [12]: Active
pEC50 [13]: 6.48
pEC50 [15]: 6.68
Intrinsic activity [18]: 210%
fraction unbound [22]: 0.011
pIC50 [23]: 5.77
half-life [24]: > 2 h
pEC50 [26]: 5.36
pEC50 [27]: 6.96
bioavailability [28]: 83%
half-life [29]: > 2 h
SMILES: COc1ccc(F)c(-c2ccc(Cc3ccc(N4C[C@H](C(F)(F)F)C[C@@H]4CC(=O)O)cc3)c(C)c2)c1
Activity [3]: 39%
Activity [14]: Toxic
Emax at 18 h, 4.8 µM [16]: 40%
Activity [17]: Non-Toxic
Activity [19]: 1.6 µM
Activity [20]: inactive
Activity [21]: Active
Activity [25]: Non-Toxic

pEC50 [7]: 5.62
Intrinsic activity [8]: 28%
Activity [30]: inactive
pEC50 [13]: 5.49
pEC50 [15]: 5.62
Activity [31]: inactive
Intrinsic activity [18]: 46%
pKi [32]: 7.35
pEC50 [27]: 6.31
SMILES: COc1ccc(F)c(-c2ccc(Cc3ccc(N4C[C@@H](C(F)(F)F)C[C@H]4CC(=O)O)cc3)c(C)c2)c1
Activity [3]: inactive
